From ChEMBL document CHEMBL3102739, “Synthesis and antiproliferative activity of conformationally restricted 1,2,3-triazole analogues of combretastatins in the sea urchin embryo model and against human cancer cell lines” (Bioorg Med Chem, 2014)

Experiments:
[1] = test system: COLO 205; test: Growth inhibition of human COLO205 cells after 48 hrs by SRB assay; format: functional; details: COLO 205, 48 h
[2] = Growth inhibition of human EKVX cells after 48 hrs by SRB assay; format: functional
[3] = test system: OVCAR-8; test: Growth inhibition of human OVCAR8 cells after 48 hrs by SRB assay; format: functional; details: OVCAR-8, 48 h
[4] = test system: KM12; test: Growth inhibition of human KM12 cells after 48 hrs by SRB assay; format: functional; details: KM12, 48 h
[5] = test system: SK-OV-3; test: Growth inhibition of human SKOV3 cells after 48 hrs by SRB assay; format: functional; details: SK-OV-3, 48 h
[6] = Growth inhibition of human OVCAR5 cells after 48 hrs by SRB assay; format: functional; details: OVCAR-5, 48 h
[7] = test system: U-251; test: Growth inhibition of human U251 cells after 48 hrs by SRB assay; format: functional; details: U-251, 48 h
[8] = test system: NCI-H322M; test: Growth inhibition of human NCI-H322M cells after 48 hrs by SRB assay; format: functional
[9] = test system: ACHN; test: Growth inhibition of human ACHN cells after 48 hrs by SRB assay; format: functional
[10] = Growth inhibition of human OVCAR4 cells after 48 hrs by SRB assay; format: functional; details: OVCAR-4, 48 h
[11] = test system: HT-29; test: Growth inhibition of human HT-29 cells after 48 hrs by SRB assay; format: functional; details: HT-29, 48 h
[12] = test system: SK-MEL-2; test: Growth inhibition of human SK-MEL-2 cells after 48 hrs by SRB assay; format: functional; details: SK-MEL-2, 48 h
[13] = test system: BT-549; test: Growth inhibition of human BT549 cells after 48 hrs by SRB assay; format: functional; details: BT-549, 48 h
[14] = test system: SF-295; test: Growth inhibition of human SF295 cells after 48 hrs by SRB assay; format: functional; details: SF-295, 48 h
[15] = test system: 786-0; test: Growth inhibition of human 786-0 cells after 48 hrs by SRB assay; format: functional; details: 786-0, 48 h
[16] = test system: SNB-19; test: Growth inhibition of human SNB19 cells after 48 hrs by SRB assay; format: functional; details: SNB-19, 48 h
[17] = test system: NCI-H23; test: Growth inhibition of human NCI-H23 cells after 48 hrs by SRB assay; format: functional; details: NCI-H23, 48 h
[18] = test system: TK-10; test: Growth inhibition of human TK10 cells after 48 hrs by SRB assay; format: functional; details: TK-10, 48 h
[19] = test system: A498; test: Growth inhibition of human A498 cells after 48 hrs by SRB assay; format: functional; details: A498, 48 h
[20] = test system: HOP-62; test: Growth inhibition of human HOP62 cells after 48 hrs by SRB assay; format: functional; details: HOP-62, 48 h
[21] = test system: CCRF-CEM; test: Growth inhibition of human CCRF-CEM cells after 48 hrs by SRB assay; format: functional
[22] = Growth inhibition of human UO31 cells after 48 hrs by SRB assay; format: functional; details: UO-31, 48 h
[23] = test system: SF-268; test: Growth inhibition of human SF268 cells after 48 hrs by SRB assay; format: functional; details: SF-268, 48 h
[24] = test system: SNB-75; test: Growth inhibition of human SNB75 cells after 48 hrs by SRB assay; format: functional; details: SNB-75, 48 h
[25] = test system: MDA-MB-231; test: Growth inhibition of human MDA-MB-231 cells after 48 hrs by SRB assay; format: functional; details: MDA-MB-231, 48 h
[26] = test system: MCF7; test: Growth inhibition of human MCF7 cells after 48 hrs by SRB assay; format: functional; details: MCF7, 48 h
[27] = test system: SR; test: Growth inhibition of human SR cells after 48 hrs by SRB assay; format: functional
[28] = test system: Paracentrotus lividus; test: Antimitotic activity against sea urchin embryo model assessed as cleavage alteration of fertilized egg compound treated at 8 to 20 mins post-fertilization and 45 to 55 mins prior to first mitotic cycle completion measured 2.5 to 5.5 hrs post-fertilization; format: functional
In short: (§1)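 Fertilized eggs are exposed 8–20 min after fertilization to 2-fold decreasing concentrations. Stocks are 10 mM in DMSO, then diluted 10-fold in 95% EtOH; final DMSO is at most 0.05% and EtOH at most 1%. Embryos are kept as a monolayer, up to 2000 embryos/mL, in filtered seawater at room temperature. The value is the threshold concentration giving cleavage alteration, embryo death before hatching or full mitotic arrest. Duplicates were run.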

[29] = Growth inhibition of human HCC2998 cells after 48 hrs by SRB assay; format: functional; details: HCC 2998, 48 h
[30] = Growth inhibition of human HOP92 cells after 48 hrs by SRB assay; format: functional; details: HOP-92, 48 h
[31] = test system: Paracentrotus lividus; test: Antimitotic activity against sea urchin embryo free-swimming blastula model assessed as embryo spinning compound treated at 8 to 10 hrs post-fertilization measured after 0.25 to 20 hrs; format: functional, Blastula stage
[32] = Growth inhibition of human SF539 cells after 48 hrs by SRB assay; format: functional; details: SF-539, 48 h
[33] = Growth inhibition of human NCI-ADR-RES cells after 48 hrs by SRB assay; format: functional
[34] = test system: SK-MEL-5; test: Growth inhibition of human SK-MEL-5 cells after 48 hrs by SRB assay; format: functional; details: SK-MEL-5, 48 h
[35] = test system: DU-145; test: Growth inhibition of human DU145 cells after 48 hrs by SRB assay; format: functional; details: DU-145, 48 h
[36] = test system: K562; test: Growth inhibition of human K562 cells after 48 hrs by SRB assay; format: functional; details: K562, 48 h
[37] = test system: SW-620; test: Growth inhibition of human SW620 cells after 48 hrs by SRB assay; format: functional; details: SW-620, 48 h
[38] = Growth inhibition of human RXF393 cells after 48 hrs by SRB assay; format: functional; details: RXF 393, 48 h
[39] = test system: PC-3; test: Growth inhibition of human PC3 cells after 48 hrs by SRB assay; format: functional; details: PC-3, 48 h
[40] = test system: HCT-15; test: Growth inhibition of human HCT15 cells after 48 hrs by SRB assay; format: functional; details: HCT-15, 48 h
[41] = test system: HCT-116; test: Growth inhibition of human HCT116 cells after 48 hrs by SRB assay; format: functional; details: HCT-116, 48 h
[42] = test system: SN12C; test: Growth inhibition of human SN12C cells after 48 hrs by SRB assay; format: functional
[43] = test system: CAKI-1; test: Growth inhibition of human CAKI-1 cells after 48 hrs by SRB assay; format: functional; details: CAKI-1, 48 h
[44] = test system: T47D; test: Growth inhibition of human T47D cells after 48 hrs by SRB assay; format: functional
[45] = test system: Paracentrotus lividus; test: Antimitotic activity against sea urchin embryo model assessed as cleavage arrest of fertilized egg compound treated at 8 to 20 mins post-fertilization and 45 to 55 mins prior to first mitotic cycle completion measured 2.5 to 5.5 hrs post-fertilization; format: functional; in short: as §1
[46] = test system: NCI-H460; test: Growth inhibition of human NCI-H460 cells after 48 hrs by SRB assay; format: functional; details: NCI-H460, 48 h
[47] = test system: RPMI-8226; test: Growth inhibition of human RPMI8226 cells after 48 hrs by SRB assay; format: functional; details: RPMI-8226, 48 h
[48] = test system: MDA-MB-468; test: Growth inhibition of human MDA-MB-468 cells after 48 hrs by SRB assay; format: functional; details: MDA-MB-468, 48 h

## COc1ccc(-c2nn[nH]c2-c2cc(OC)c(OC)c(OC)c2)cc1
[1]
  GI50: 33 nM
[2]
  GI50: < 10 nM
[3]
  GI50: < 10 nM
[4]
  GI50: < 10 nM
[5]
  GI50: < 10 nM
[6]
  GI50: < 10 nM
[7]
  GI50: < 10 nM
[8]
  GI50: < 10 nM
[9]
  GI50: 15 nM
[10]
  GI50: < 10 nM
[11]
  GI50: < 10 nM
[12]
  GI50: < 10 nM
[13]
  GI50: < 10 nM
[14]
  GI50: < 10 nM
[15]
  GI50: < 10 nM
[16]
  GI50: < 10 nM
[17]
  GI50: < 10 nM
[18]
  GI50: < 10 nM
[19]
  GI50: < 10 nM
[20]
  GI50: < 10 nM
[21]
  GI50: < 10 nM
[22]
  GI50: 1210 nM
[23]
  GI50: 21 nM
[24]
  GI50: < 10 nM
[25]
  GI50: < 10 nM
[26]
  GI50: < 10 nM
[27]
  GI50: < 10 nM
[28]
  EC: 0.005 µM
[29]
  GI50: < 10 nM
[30]
  GI50: < 10 nM
[31]
  EC: 0.1 µM
[32]
  GI50: < 10 nM
[33]
  GI50: < 10 nM
[34]
  GI50: < 10 nM
[35]
  GI50: < 10 nM
[36]
  GI50: < 10 nM
[37]
  GI50: < 10 nM
[38]
  GI50: < 10 nM
[39]
  GI50: 43 nM
[40]
  GI50: < 10 nM
[41]
  GI50: < 10 nM
[42]
  GI50: < 10 nM
[43]
  GI50: < 10 nM
[44]
  GI50: 2660 nM
[45]
  EC: 0.02 µM
[46]
  GI50: < 10 nM
[47]
  GI50: < 10 nM
[48]
  GI50: < 10 nM

## COc1ccc(-c2nn[nH]c2-c2cc(OC)c3c(c2OC)OCO3)cc1
[1]
  GI50: 884 nM
[2]
  GI50: 2790 nM
[3]
  GI50: 1320 nM
[4]
  GI50: 412 nM
[5]
  GI50: 854 nM
[6]
  GI50: 3630 nM
[7]
  GI50: 362 nM
[8]
  GI50: 2890 nM
[9]
  GI50: 6790 nM
[10]
  GI50: 4680 nM
[11]
  GI50: 376 nM
[12]
  GI50: 326 nM
[13]
  GI50: 345 nM
[14]
  GI50: 356 nM
[15]
  GI50: 1400 nM
[16]
  GI50: 1800 nM
[17]
  GI50: 1000 nM
[18]
  GI50: 6370 nM
[19]
  GI50: 353 nM
[20]
  GI50: 899 nM
[21]
  GI50: 684 nM
[22]
  GI50: 2960 nM
[23]
  GI50: 4020 nM
[24]
  GI50: 437 nM
[25]
  GI50: 1130 nM
[26]
  GI50: 352 nM
[27]
  GI50: 304 nM
[28]
  EC: 0.5 µM
[29]
  GI50: 1110 nM
[30]
  GI50: 500 nM
[31]
  EC: >5 µM
[32]
  GI50: 909 nM
[33]
  GI50: 296 nM
[34]
  GI50: 343 nM
[35]
  GI50: 1420 nM
[36]
  GI50: 493 nM
[37]
  GI50: 385 nM
[38]
  GI50: 657 nM
[39]
  GI50: 1930 nM
[40]
  GI50: 454 nM
[41]
  GI50: 353 nM
[42]
  GI50: 4670 nM
[43]
  GI50: 762 nM
[44]
  GI50: 716 nM
[45]
  EC: >4 µM
[46]
  GI50: 409 nM
[47]
  GI50: 816 nM
[48]
  GI50: 218 nM
